In brackets after ≈: the same amount, converted by molar mass. Read-outs that look alike come from different tables or passages of the source.
Columns and labels:
[1] = system: S. pyogenes ATCC700294; test: MIC, microbroth dilution in Mueller-Hinton broth; type: cell-based; conditions: Streptococcus pyogenes, ATCC700294, read-out: MIC SPy
Method in brief: (§1)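 CLSI broth microdilution in cation-adjusted Mueller-Hinton broth. Inocula were grown from MH agar colonies in MH broth, with a final inoculum of 10^5 CFU/ml. Test compound final range was 200–0.2 µg/ml, incubated 37°C for 18–20 h. MIC was the lowest concentration preventing visible growth. Runs were at least duplicate, and the mean MIC was reported.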

[2] = system: P. vulgaris ATCC 33420; test: MIC, microbroth dilution in Mueller-Hinton broth; type: cell-based; conditions: Proteus vulgaris, ATCC33420, read-out: MIC PV
[3] = system: E. coli BW25113 ΔampC derivative JW4111-2; type: cell-based, Escherichia coli; conditions: for MIC: Escherichia coli, BW25113, read-out: MIC ECΔampC −
[4] = system: E. coli BW25113; test: MIC, microbroth dilution in Mueller-Hinton broth; type: cell-based, Escherichia coli; conditions: for MIC EC MH+BP/CCCP: MH broth with 30 µg/ml 2,2′-bipyridyl and 50 µg/ml CCCP; for MIC EC +: with clavulanic acid (6µg/ml); for MIC: Escherichia coli, BW25113, read-out: MIC EC, E. coli BW25113
[5] = system: P. aeruginosa PA01; test: MIC, microbroth dilution in Mueller-Hinton broth; type: cell-based, Pseudomonas aeruginosa; conditions: for MIC PA MH+BP/CCCP: MH broth with 30 µg/ml 2,2′-bipyridyl and 50 µg/ml CCCP; for MIC PA +: with clavulanic acid (6µg/ml); for MIC: Pseudomonas aeruginosa
[6] = system: S. aureus NRS 70 (MRSA); test: MIC, microbroth dilution in Mueller-Hinton broth; type: cell-based; conditions: Staphylococcus aureus, MRSA|NRS70, read-out: MIC MRSA
Method in brief: as §1

[7] = system: B. subtilis ATCC23857; test: MIC, microbroth dilution in Mueller-Hinton broth; type: cell-based; conditions: Bacillus subtilis, ATCC23857, read-out: MIC BS
Method in brief: as §1

[8] = system: S. pneumoniae R6; test: MIC, microbroth dilution in Mueller-Hinton broth; type: cell-based; conditions: Streptococcus pneumoniae, R6, read-out: MIC SP
Method in brief: as §1

[9] = system: P. mirabilis ATCC 25933; test: MIC, microbroth dilution in Mueller-Hinton broth; type: cell-based; conditions: Proteus mirabilis, ATCC25933, read-out: MIC PM
[10] = system: S. aureus -ATCC29213 (MSSA); test: MIC, microbroth dilution in Mueller-Hinton broth; type: cell-based; conditions: Staphylococcus aureus, read-out: MIC MSSA
Method in brief: as §1

[11] = system: E. faecalis ATCC33186; test: MIC, microbroth dilution in Mueller-Hinton broth; type: cell-based; conditions: Enterococcus faecalis, ATCC33186, read-out: MIC EF
Method in brief: as §1

[12] = system: B. anthracis sterne; test: microbe, parasite or virus in culture; type: cell-based; conditions: Bacillus anthracis, read-out: MIC BA
[13] = system: E. coli BW25113 ΔtolC derivative JW5503-1; test: MIC, microbroth dilution in Mueller-Hinton broth; type: cell-based, Escherichia coli; conditions: for MIC: Escherichia coli
[14] = BW25113, read-out: MIC ECΔtolC MH
[15] = BW25113, read-out: MIC ECΔtolC MH+BP

SMILES | MIC [1] [µg/mL] | MIC [2] [µg/mL] | MIC [3] [µg/mL] | MIC ECΔampC + [3] [µg/mL] | MIC EC MH+BP/CCCP ([4]; E. coli BW25113) [µg/mL] | MIC EC + ([4]; E. coli BW25113) [µg/mL] | MIC ([4]; Mueller-Hinton broth (Table 2)) [µg/mL] | MIC PA MH+BP/CCCP ([5]; P. aeruginosa PA01) [µg/mL] | MIC PA + ([5]; P. aeruginosa PA01) [µg/mL] | MIC ([5]; PA01, read-out: MIC PA) [µg/mL] | MIC ([5]; PA01, read-out: MIC PA MH) [µg/mL] | MIC ([5]; PA01, read-out: MIC PA MH+BP) [µg/mL] | MIC ([5]; PA01, read-out: MIC PA MH+CCCP) [µg/mL] | MIC [6] [µg/mL] | MIC [7] [µg/mL] | MIC [8] [µg/mL] | MIC [9] [µg/mL] | MIC [10] [µg/mL] | MIC [11] [µg/mL] | MIC [12] [µg/mL] | also measured
CC(C)CC1NC(=O)C(C(=O)NC(C(=O)NC2C(=O)N3C2SC(C)(C)C3C(=O)O)c2ccccc2)=C1O (stereo not drawn) [Compound 1903] | 0.39 (≈ 0.735 µM) | 25 (≈ 47.1 µM) | 6.25 (≈ 11.8 µM) | 1.56 | 12.5 (≈ 23.6 µM) | 12.5 | 50 (≈ 94.2 µM) | 1.56 (≈ 2.94 µM) | 6.25 | 12.5 (≈ 23.6 µM) | 12.5 (≈ 23.6 µM) | 12.5 (≈ 23.6 µM) | 3.13 (≈ 5.9 µM) | 25 (≈ 47.1 µM) | 1.56 (≈ 2.94 µM) | 0.39 (≈ 0.735 µM) | 12.5 (≈ 23.6 µM) | 0.78 (≈ 1.47 µM) | 25 (≈ 47.1 µM) | 3.13 (≈ 5.9 µM) | MIC ([5]; PA01, read-out: MIC PA −): 12.5 µg/mL (≈ 23.6 µM); MIC ECΔtolC MH+CCCP ([13]; E. coli BW25113 ΔtolC JW5503-1, MH broth containing 50 µg/ml CCCP): 1.56 µg/mL (≈ 2.94 µM); MIC ([13]; BW25113, read-out: MIC ECΔtolC): 6.25 µg/mL (≈ 11.8 µM); MIC [13, 14]: 6.2 µg/mL (≈ 11.7 µM); MIC [13, 15]: 1.56 µg/mL (≈ 2.94 µM)
CC1(C)SC2C(NC(=O)C(NC(=O)C3=C(O)CN(c4ccccc4)C3=O)c3ccccc3)C(=O)N2C1C(=O)O (stereo not drawn) [Compound 2919] | 0.78 (≈ 1.42 µM) | 25 (≈ 45.4 µM) | 12.5 (≈ 22.7 µM) | 6.25 | 25 (≈ 45.4 µM) | 50 | 6.25 to 12.5 (≈ 11.4 to 22.7 µM) | 12.5 (≈ 22.7 µM) | 12.5 | 50 (≈ 90.8 µM) | 50 (≈ 90.8 µM) | 50 (≈ 90.8 µM) | 25 (≈ 45.4 µM) | 50 (≈ 90.8 µM) | 1.56 (≈ 2.83 µM) | < 0.2 | 50 (≈ 90.8 µM) | 0.78 (≈ 1.42 µM) | 25 (≈ 45.4 µM) | 3.13 (≈ 5.68 µM) | MIC EC ([4]; E. coli BW25113, Mueller-Hinton broth (Table 2)): 12.5 µg/mL (≈ 22.7 µM); MIC ([13]; BW25113, read-out: MIC ECΔtolC): 3.13 µg/mL (≈ 5.68 µM); MIC [13, 14]: 6.25 µg/mL (≈ 11.4 µM); MIC [13, 15]: 3.13 µg/mL (≈ 5.68 µM); MIC ECΔtolC MH+BP/CCCP ([13]; {}): 1.56 µg/mL (≈ 2.83 µM); MIC ECΔtolC MH+CCCP ([13]; {}): 3.13 µg/mL (≈ 5.68 µM)
CC1(C)SC2C(NC(=O)C(NC(=O)C3=C(O)CNC3=O)c3ccccc3)C(=O)N2C1C(=O)O (stereo not drawn) [Compound 2743] | < 0.2 | 100 (≈ 211 µM) | 12.5 (≈ 26.3 µM) | 6.25 | 12.5 (≈ 26.3 µM) | 12.5 | 200 (≈ 422 µM) | 3.13 (≈ 6.6 µM) | 12.5 | 25 (≈ 52.7 µM) | 25 (≈ 52.7 µM) | 12.5 (≈ 26.3 µM) | 6.25 (≈ 13.2 µM) | 25 (≈ 52.7 µM) | 0.78 (≈ 1.64 µM) | < 0.2 | 3.13 (≈ 6.6 µM) | 0.78 (≈ 1.64 µM) | 12.5 (≈ 26.3 µM) | 0.78 (≈ 1.64 µM) | MIC ([5]; PA01, read-out: MIC PA −): 25 µg/mL (≈ 52.7 µM); MIC ([13]; BW25113, read-out: MIC ECΔtolC): 12.5 µg/mL (≈ 26.3 µM); MIC [13, 14]: 12.5 µg/mL (≈ 26.3 µM); MIC [13, 15]: 6.25 µg/mL (≈ 13.2 µM); MIC ECΔtolC MH+BP/CCCP ([13]; {}): 1.56 µg/mL (≈ 3.29 µM); MIC ECΔtolC MH+CCCP ([13]; {}): 3.13 µg/mL (≈ 6.6 µM)
CC1(C)S[C@@H]2[C@H](NC(=O)[C@H](N)c3ccccc3)C(=O)N2[C@H]1C(=O)O [ampicillin, reference compound] | < 0.2 | 100 (≈ 286 µM) | – | 1.56 | 0.78 (≈ 2.23 µM) | 1.56 | 3.13 (≈ 8.96 µM) | – | 100 | > 200 | > 200 | > 200 | > 200 | 50 (≈ 143 µM) | < 0.2 | < 0.2 | 3.13 (≈ 8.96 µM) | < 0.2 | 3.13 (≈ 8.96 µM) | < 0.2 | MIC PA ([5]; P. aeruginosa PA01, Mueller-Hinton broth (Table 2)): >200 µg/mL; MIC ([5]; PA01, read-out: MIC PA −): > 200 µg/mL; MIC ECΔtolC MH+BP/CCCP ([13]; {}): 0.39 µg/mL (≈ 1.12 µM); MIC ECΔtolC MH+CCCP ([13]; {}): 1.56 µg/mL (≈ 4.46 µM)

Reference: article PMC5116011 (The Journal of antibiotics, 2016)
